In ChEMBL document CHEMBL2040721, “Potent direct inhibitors of factor Xa based on the tetrahydroisoquinoline scaffold” (Eur J Med Chem, 2012):

What was measured:
Coagulation factor X = Coagulation factor X (Homo sapiens, UniProt P00742); test: Inhibition of human factor 10a using chromogenic spectrozyme F10a as substrate after 10 mins by spectrophotometry
Summary of the method: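 Human plasma FXa pre-incubated 10 min at 37 °C with inhibitor (twelve concentrations, 0.015–500 μM in well) in pH 7.4 buffer, then Spectrozyme FXa added. Initial rate of A405 rise gives residual activity relative to no-inhibitor control. Duplicate or triplicate; logistic fit gives IC50, efficacy and Hill slope. Organic solvent held constant, <2.5% v/v.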

Plasma [1] = test: Anticoagulant activity in human plasma assessed as concentration required to double the activated […] time incubated for 4 mins prior to CaCl2-challenge by fibrometry; assay type: functional
Plasma [2] = test: Anticoagulant activity in human plasma assessed as concentration required to double the prothrombin time incubated for 30 s prior to thromboplastin addition by fibrometry
Prothrombin = Prothrombin (Homo sapiens, UniProt P00734); test: Inhibition of human factor 2a using chromogenic spectrozyme TH as substrate after 10 mins by spectrophotometry
Coagulation factor VII = molecular target: T1, Coagulation factor VII (Homo sapiens, UniProt P08709); test: Inhibition of human factor 7a using chromogenic spectrozyme 7a as substrate after 10 mins by spectrophotometry
T1 sequence (P08709 whole entry): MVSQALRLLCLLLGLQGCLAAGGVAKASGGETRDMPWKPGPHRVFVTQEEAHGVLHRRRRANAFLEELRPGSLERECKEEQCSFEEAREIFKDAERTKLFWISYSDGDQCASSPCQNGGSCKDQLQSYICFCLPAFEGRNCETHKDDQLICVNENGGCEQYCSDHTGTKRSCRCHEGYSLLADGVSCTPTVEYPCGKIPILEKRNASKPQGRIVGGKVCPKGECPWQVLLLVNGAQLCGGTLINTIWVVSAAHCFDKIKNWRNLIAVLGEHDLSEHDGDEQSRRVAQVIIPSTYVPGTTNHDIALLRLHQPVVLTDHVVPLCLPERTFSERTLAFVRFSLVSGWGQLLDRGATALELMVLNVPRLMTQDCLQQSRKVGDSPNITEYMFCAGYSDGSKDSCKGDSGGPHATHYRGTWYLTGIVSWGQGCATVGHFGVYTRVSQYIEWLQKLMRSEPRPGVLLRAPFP

Coagulation factor IX = Coagulation factor IX (Homo sapiens, UniProt P00740); test: Inhibition of human factor 9a using chromogenic spectrozyme 9a as substrate after 10 mins by spectrophotometry
Coagulation factor XI = Coagulation factor XI (Homo sapiens, UniProt P03951); test: Inhibition of human factor 11a using chromogenic S2366 as substrate after 10 mins by spectrophotometry
Coagulation factor XII = molecular target: T2, Coagulation factor XII (Homo sapiens, UniProt P00748); test: Inhibition of factor 12a using chromogenic spectrozyme 12a as substrate after 10 mins by spectrophotometry
T2 sequence (P00748 whole entry): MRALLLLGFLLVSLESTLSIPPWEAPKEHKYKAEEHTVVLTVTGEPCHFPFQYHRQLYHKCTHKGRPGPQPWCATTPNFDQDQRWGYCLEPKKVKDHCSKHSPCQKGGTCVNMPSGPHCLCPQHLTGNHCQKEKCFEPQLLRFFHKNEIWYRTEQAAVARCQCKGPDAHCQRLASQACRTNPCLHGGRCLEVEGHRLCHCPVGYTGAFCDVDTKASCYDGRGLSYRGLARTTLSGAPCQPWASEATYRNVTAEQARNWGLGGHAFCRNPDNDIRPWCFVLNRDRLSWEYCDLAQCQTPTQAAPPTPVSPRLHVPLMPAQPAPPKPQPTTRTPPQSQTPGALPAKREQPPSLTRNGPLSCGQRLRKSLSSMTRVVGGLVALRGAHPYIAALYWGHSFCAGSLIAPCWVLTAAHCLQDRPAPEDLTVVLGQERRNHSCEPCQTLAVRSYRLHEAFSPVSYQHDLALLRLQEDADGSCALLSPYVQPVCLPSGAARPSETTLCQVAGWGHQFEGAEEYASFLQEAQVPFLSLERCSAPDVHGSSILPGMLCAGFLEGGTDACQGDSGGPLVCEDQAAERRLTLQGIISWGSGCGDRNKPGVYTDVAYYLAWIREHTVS

[3] = Inhibition of bovine trypsin using chromogenic S2222 as substrate after 10 mins by spectrophotometry; parameters: species or system Bos taurus
Chymotrypsinogen A = Chymotrypsinogen A (Bos taurus, UniProt P00766); test: Inhibition of bovine alpha-chymotrypsin using chromogenic spectrozyme CTY as substrate after 10 mins by spectrophotometry
Homo sapiens [4] = species on record: Homo sapiens; test: Selectivity index ratio of IC50 for human factor 2a to IC50 for human factor 10a
Homo sapiens [5] = species on record: Homo sapiens; test: Selectivity index ratio of IC50 for human factor 7a to IC50 for human factor 10a
Homo sapiens [6] = species on record: Homo sapiens; test: Selectivity index ratio of IC50 for human factor 9a to IC50 for human factor 10a
Homo sapiens [7] = species on record: Homo sapiens; test: Selectivity index ratio of IC50 for human factor 11a to IC50 for human factor 10a
Homo sapiens [8] = species on record: Homo sapiens; test: Selectivity index ratio of IC50 for factor 12a to IC50 for human factor 10a
[9] = Selectivity index ratio of IC50 for bovine trypsin to IC50 for human factor10a
[10] = Selectivity index ratio of IC50 for bovine alpha-chymotrypsin to IC50 for human factor10a

Chain of Coagulation factor X (P00742 41-179 limits assumed): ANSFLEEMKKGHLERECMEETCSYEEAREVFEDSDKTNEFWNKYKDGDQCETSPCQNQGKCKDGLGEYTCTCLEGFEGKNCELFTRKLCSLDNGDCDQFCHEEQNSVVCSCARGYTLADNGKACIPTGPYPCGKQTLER
Chain of Coagulation factor X (P00742 235-488 limits assumed): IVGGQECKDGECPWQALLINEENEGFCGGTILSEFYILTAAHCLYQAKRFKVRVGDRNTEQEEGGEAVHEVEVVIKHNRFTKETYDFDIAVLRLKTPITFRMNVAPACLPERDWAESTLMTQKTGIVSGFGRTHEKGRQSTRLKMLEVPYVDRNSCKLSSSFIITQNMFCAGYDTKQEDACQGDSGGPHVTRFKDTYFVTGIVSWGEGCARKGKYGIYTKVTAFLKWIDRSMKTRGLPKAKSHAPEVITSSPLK
Chain of Coagulation factor IX (P00740 47-191 limits assumed): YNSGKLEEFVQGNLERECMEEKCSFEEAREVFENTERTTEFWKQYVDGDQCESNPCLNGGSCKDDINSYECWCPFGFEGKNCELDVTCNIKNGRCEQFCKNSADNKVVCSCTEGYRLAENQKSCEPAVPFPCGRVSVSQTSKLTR
Chain of Coagulation factor IX (P00740 227-461 limits assumed): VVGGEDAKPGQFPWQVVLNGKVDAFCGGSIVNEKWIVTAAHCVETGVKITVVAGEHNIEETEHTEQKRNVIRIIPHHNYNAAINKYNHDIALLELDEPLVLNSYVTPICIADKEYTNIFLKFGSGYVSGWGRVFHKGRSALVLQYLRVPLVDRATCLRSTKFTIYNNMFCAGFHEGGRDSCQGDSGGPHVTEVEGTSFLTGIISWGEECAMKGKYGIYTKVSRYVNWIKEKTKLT
Chain of Coagulation factor XI (P03951 19-387 limits assumed): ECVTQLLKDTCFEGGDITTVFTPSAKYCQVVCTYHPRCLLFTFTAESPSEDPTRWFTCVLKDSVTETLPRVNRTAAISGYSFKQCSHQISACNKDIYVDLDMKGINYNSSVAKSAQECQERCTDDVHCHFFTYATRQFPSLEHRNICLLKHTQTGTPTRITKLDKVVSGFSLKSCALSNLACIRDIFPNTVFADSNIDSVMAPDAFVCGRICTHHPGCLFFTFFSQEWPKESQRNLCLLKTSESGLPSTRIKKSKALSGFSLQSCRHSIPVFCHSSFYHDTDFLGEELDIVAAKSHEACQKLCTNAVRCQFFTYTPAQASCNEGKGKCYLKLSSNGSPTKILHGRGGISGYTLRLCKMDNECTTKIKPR
Chain of Coagulation factor XI (P03951 388-625 limits assumed): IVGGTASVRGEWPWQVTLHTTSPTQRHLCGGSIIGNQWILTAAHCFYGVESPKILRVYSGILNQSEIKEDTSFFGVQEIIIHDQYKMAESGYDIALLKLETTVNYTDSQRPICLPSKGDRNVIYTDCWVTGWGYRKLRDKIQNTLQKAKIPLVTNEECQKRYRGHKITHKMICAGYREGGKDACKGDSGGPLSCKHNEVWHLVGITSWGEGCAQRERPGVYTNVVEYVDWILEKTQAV

| SMILES | IC50 (Coagulation factor X) [µM] | other results |
| --- | --- | --- |
| COc1ccc(CCC(=O)N2Cc3ccccc3C[C@H]2C(=O)N(C)c2ccc(N3CCOCC3=O)cc2)cc1 | 190 | – |
| O=C(Nc1ccc(N2CCOCC2=O)cc1)[C@@H]1[C@@H]2CC[C@H](C2)N1C(=O)Cc1ccc(Cl)cc1 | 10 | 2PT (Plasma [2]): 2347 µM |
| CN(C(=O)[C@@H]1Cc2ccccc2CN1C(=O)c1ccc(Cl)s1)c1ccc(N2CCOCC2=O)cc1 | 36 | – |
| CN(C(=O)[C@@H]1Cc2ccccc2CN1C(=O)Cc1ccc(C(F)(F)F)cc1)c1ccc(N2CCCCC2=O)cc1 | 335 | – |
| CN(C(=O)[C@H]1CCCCN1C(=O)c1ccc(Cl)s1)c1ccc(N2CCCCC2=O)cc1 | 99 | – |
| CN(C(=O)[C@H]1CCCN(C(=O)Cc2ccc(Cl)cc2)C1)c1ccc(N2CCCCC2=O)cc1 | 371 | – |
| O=C(Nc1ccc(N2CCOCC2=O)cc1)[C@@H]1CC=CCN1C(=O)Cc1ccc(Cl)cc1 | 9 | 2aPTT (Plasma [1]): 810 µM; 2PT (Plasma [2]): 952 µM |
| CN(C(=O)[C@@H]1CCCN(C(=O)c2ccc(Cl)s2)C1)c1ccc(N2CCCCC2=O)cc1 | 69 | – |
| CN(C(=O)[C@@H]1CCCCN1C(=O)c1ccc(Cl)s1)c1ccc(N2CCCCC2=O)cc1 | 358 | – |
| COc1ccc(CCC(=O)N2Cc3ccccc3C[C@H]2C(=O)N(C)c2ccc(N3CCOCC3=O)cc2)c(OC)c1 | > 500 | – |
| CN(C(=O)[C@@H]1Cc2ccccc2CN1C(=O)c1cc(-c2ccc(Br)cc2)cs1)c1ccc(N2CCOCC2=O)cc1 | > 500 | – |
| CN(C(=O)[C@@H]1Cc2ccccc2CN1C(=O)Cc1ccc(Cl)cc1Cl)c1ccc(N2CCCCC2=O)cc1 | 1.3 | 2aPTT (Plasma [1]): 260 µM; 2PT (Plasma [2]): 219 µM |
| CCN(C(=O)[C@@H]1Cc2ccccc2CN1C(=O)Cc1ccc(Cl)cc1)c1ccc(N2CCOCC2=O)cc1 | 1.6 | – |
| COc1ccc(CC(=O)N2Cc3ccccc3C[C@H]2C(=O)N(C)c2ccc(N3CCCCC3=O)cc2)cc1OC | 246 | – |
| COc1cc2c(cc1OC)CN(C(=O)Cc1ccc(Cl)cc1)[C@H](C(=O)N(C)c1ccc(N3CCCCC3=O)cc1)C2 | 7.8 | – |
| CN(C(=O)[C@H](Cc1ccccc1)NC(=O)Cc1ccc(Cl)cc1)c1ccc(N2CCCCC2=O)cc1 | 54 | – |
| CN(C(=O)[C@@H]1Cc2ccccc2CN1C(=O)CCc1ncc(-c2ccc(Cl)cc2)o1)c1ccc(N2CCCCC2=O)cc1 | 103 | – |
| CN(C(=O)[C@@H]1Cc2ccccc2CN1S(=O)(=O)Cc1ccc(Cl)cc1)c1ccc(N2CCCCC2=O)cc1 | 151 | – |
| O=C(Nc1ccc(N2CCOCC2=O)cc1)[C@H]1CCCCN1C(=O)Cc1ccc(Cl)cc1 | 23 | – |
| CN(C(=O)[C@@H]1Cc2ccccc2CN1C(=O)Cc1ccc(Cl)cc1)c1ccc(N2CCOCC2=O)cc1 | 1.1 | – |
| CN(C(=O)[C@@H]1Cc2ccccc2CN1C(=O)c1ccc(Cl)s1)c1ccc(N2CCCCC2=O)cc1 | 56 | – |
| CN(C(=O)[C@H]1Cc2ccccc2CN1C(=O)Cc1ccc(C(F)(F)F)cc1)c1ccc(N2CCCCC2=O)cc1 | 311 | – |

Further lines, with some results ahead:

| IC50 (Coagulation factor X) [µM] | SMILES | other results |
| --- | --- | --- |
| 16.4 | CN(C(=O)[C@@H]1Cc2ccccc2CN1C(=O)OCc1ccccc1)c1ccc(N2CCCCC2=O)cc1 | – |
| 221 | CN(C(=O)[C@@H]1Cc2ccccc2CN1C(=O)OC(C)(C)C)c1ccc(N2CCCCC2=O)cc1 | – |
| 1.3 | CN(C(=O)[C@@H]1Cc2ccccc2CN1C(=O)Cc1ccc(Cl)cc1)c1ccc(N2CCCCC2=O)cc1 | 2aPTT (Plasma [1]): 80 µM; 2PT (Plasma [2]): 71 µM |
| 0.27 | O=C(Nc1ccc(N2CCOCC2=O)cc1)[C@H]1Cc2ccccc2CN1C(=O)Cc1ccc(Cl)cc1 | IC50 (Prothrombin): > 500 µM; IC50 (Coagulation factor VII): > 1000 µM; IC50 (Coagulation factor IX): > 1000 µM; IC50 (Coagulation factor XI): > 500 µM; IC50 (Coagulation factor XII): > 500 µM; IC50 [3]: > 100 µM; IC50 (Chymotrypsinogen A): 75.3 µM; Ratio IC50 (Homo sapiens [4]): > 1850; Ratio IC50 (Homo sapiens [5]): > 3700; Ratio IC50 (Homo sapiens [6]): > 3700; Ratio IC50 (Homo sapiens [7]): > 1850; Ratio IC50 (Homo sapiens [8]): > 1850; Ratio IC50 [9]: > 370; Ratio IC50 [10]: 279; 2aPTT (Plasma [1]): 20.2 µM; 2PT (Plasma [2]): 17.1 µM |
| > 500 | O=C(Nc1ccc(Cl)cc1)[C@@H]1Cc2ccccc2CN1C(=O)OCc1ccccc1 | – |
| 34 | COc1ccc(CC(=O)N2Cc3ccccc3C[C@H]2C(=O)N(C)c2ccc(N3CCCCC3=O)cc2)cc1 | – |
| 197 | CN(C(=O)[C@@H]1Cc2ccccc2CN1C(=O)c1ccc(Cl)cc1)c1ccc(N2CCCCC2=O)cc1 | – |
| 5.4 | Cc1c(C(=O)N2Cc3ccccc3C[C@H]2C(=O)Nc2ccc(N3CCOCC3=O)cc2)sc2ccc(Cl)cc12 | 2PT (Plasma [2]): 2160 µM |
| 19 | CCN(C(=O)[C@@H]1Cc2ccccc2CN1C(=O)OCc1ccccc1)c1ccc(N2CCOCC2=O)cc1 | – |
| > 500 | O=C(Nc1ccc(N2CCCCC2)cc1)[C@@H]1Cc2ccccc2CN1C(=O)OCc1ccccc1 | – |
| 14 | Cc1ccc(CC(=O)N2Cc3ccccc3C[C@H]2C(=O)N(C)c2ccc(N3CCCCC3=O)cc2)cc1 | – |
| 19 | CC(C)N(C(=O)[C@@H]1Cc2ccccc2CN1C(=O)OCc1ccccc1)c1ccc(N2CCCCC2=O)cc1 | – |
| 9.9 | O=C(Nc1ccc(N2CCCCC2=O)cc1)[C@@H]1Cc2ccccc2CN1C(=O)OCc1ccccc1 | – |
| 2.9 | O=C(Nc1ccc(N2CCOCC2=O)cc1)[C@@H]1Cc2ccccc2CN1C(=O)c1ccc(CCl)cc1 | 2aPTT (Plasma [1]): 614 µM; 2PT (Plasma [2]): 645 µM |
| > 500 | O=C(Nc1ccc(N2CCN(C(=O)c3cccs3)CC2)cc1)[C@@H]1Cc2ccccc2CN1C(=O)OCc1ccccc1 | – |
| 13.3 | O=C(Nc1ccc(N2CCCCC2=O)cc1)[C@@H]1Cc2ccccc2CN1C(=O)c1ccc(C(F)(F)F)cc1 | – |
| 18 | CN(C(=O)[C@@H]1Cc2ccccc2CN1C(=O)Cc1ccc(Cl)c(Cl)c1)c1ccc(N2CCCCC2=O)cc1 | – |
| 0.9 | CN(C(=O)[C@H]1Cc2ccccc2CN1C(=O)Cc1ccc(Cl)cc1)c1ccc(N2CCCCC2=O)cc1 | – |
| 19 | COc1ccc(C(=O)N2Cc3ccccc3C[C@H]2C(=O)N(C)c2ccc(N3CCCCC3=O)cc2)cc1 | – |
| 209 | Cc1ccc(C(=O)N2Cc3ccccc3C[C@H]2C(=O)N(C)c2ccc(N3CCCCC3=O)cc2)cc1 | – |
| 12.8 | CN(C(=O)[C@@H]1Cc2ccccc2CN1C(=O)OCc1ccccc1)c1ccc(N2CCOCC2=O)cc1 | – |
| > 500 | CC(=O)N1CCN(c2ccc(NC(=O)[C@@H]3Cc4ccccc4CN3C(=O)OCc3ccccc3)cc2)CC1 | – |
| 42 | CN(C(=O)[C@@H]1Cc2ccccc2CN1C(=O)c1cccs1)c1ccc(N2CCCCC2=O)cc1 | – |
| 6 | O=C(Nc1ccc(N2CCOCC2=O)cc1)[C@@H]1Cc2ccccc2CN1C(=O)OCc1ccccc1 | 2PT (Plasma [2]): 1387 µM |
| 20 | CCN(C(=O)[C@@H]1Cc2ccccc2CN1C(=O)OCc1ccccc1)c1ccc(N2CCCCC2=O)cc1 | – |
| 85 | CN(C(=O)[C@@H]1Cc2ccccc2CN1C(=O)Cc1ccc([N+](=O)[O-])cc1)c1ccc(N2CCCCC2=O)cc1 | – |
